Source: ChEMBL document CHEMBL1137781, “Synthesis and preclinical evaluation of novel PET probes for P-glycoprotein function and expression” (J Med Chem, 2009)

How the values were obtained:
Conditions in all cases: in vivo
[1] = Biodistribution in Wistar rat frontal cortex at 11+/-2 MBq, iv after 80 mins; format: ADME, organism-based
Summary of the method: (§1)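 Male Wistar rats (12 h light/dark, chow ad libitum) were fitted with a femoral arterial cannula under isoflurane. They were pretreated via tail vein with saline, cyclosporin A (50 mg/kg), or nonradioactive tracer compound (15 mg/kg; 10 mg/mL in saline with 35% ethanol). The 11C tracer was then given via penile vein, followed by 76 min microPET. Animals were then terminated; excised tissues were weighed and gamma-counted with decay correction. Values are SUVs (tissue MBq/g × body weight g / injected MBq).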

Hippocampus = test: Biodistribution in Wistar rat hippocampus at 11+/-2 MBq, iv after 80 mins; format: ADME, organism-based; summary of the method: as §1
[2] = Biodistribution in Wistar rat parietal/temporal/occipital cortex at 11+/-2 MBq, iv after 80 mins; format: ADME, organism-based; summary of the method: as §1
Striatum [3] = test: Biodistribution in Wistar rat striatum at 11+/-2 MBq, iv after 80 mins; format: ADME, organism-based
Colon = test: Biodistribution in Wistar rat colon at 11+/-2 MBq, iv after 80 mins; format: ADME, organism-based; summary of the method: as §1
Duodenum = test: Biodistribution in Wistar rat duodenum at 11+/-2 MBq, iv after 80 mins; format: ADME, organism-based; summary of the method: as §1
Heart [4] = test: Biodistribution in Wistar rat heart at 11+/-2 MBq, iv after 80 mins; format: ADME, organism-based; summary of the method: as §1
Kidney = test: Biodistribution in Wistar rat kidney at 11+/-2 MBq, iv after 80 mins; format: ADME, organism-based; summary of the method: as §1
Liver [5] = test: Biodistribution in Wistar rat liver at 11+/-2 MBq, iv after 80 mins; format: ADME, organism-based; summary of the method: as §1
Lung [6] = test: Biodistribution in Wistar rat lung at 11+/-2 MBq, iv after 80 mins; format: ADME, organism-based; summary of the method: as §1
Muscle tissue [7] = test: Biodistribution in Wistar rat muscle at 11+/-2 MBq, iv after 80 mins; format: ADME, organism-based; summary of the method: as §1
Pancreas [8] = test: Biodistribution in Wistar rat pancreas at 11+/-2 MBq, iv after 80 mins; format: ADME, organism-based; summary of the method: as §1
Plasma [9] = test: Biodistribution in Wistar rat plasma at 11+/-2 MBq, iv after 80 mins; format: ADME, organism-based
Summary of the method: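 Male Wistar rats under isoflurane with saline pretreatment via tail vein. Carbon-11 tracer (8–15 MBq, saline-diluted) was given via the penile vein. After the 76 min microPET list-mode scan, the anesthetized animals were killed and blood collected. Plasma was separated by centrifugation (5 min, 1000g), weighed, and gamma-counted with decay correction. Results are given as SUV (tissue MBq/g × body weight/injected dose).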

[10] = Biodistribution in 15 mg/kg unlabeled 6,7-dimethoxy-2-(3-(5-methoxy-3,4-dihydronaphthalen-1(2H)-ylidene)propyl)-1,2,3,4-tetrahydroisoquinoline pretreated Wistar rat bulbus olfactorius at 13+/-2 MBq, iv after 80 mins; format: ADME, organism-based, Olfactory bulb; parameters: dose 15 mg/kg, route intravenous
Summary of the method: (§2)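 Male Wistar rats given saline or unlabeled compound via tail vein: 15 mg/kg, dissolved at 10 mg/mL in saline with 35% ethanol. [11C] tracer (8-15 MBq) then given via penile vein. After microPET scanning the anesthetized rats were killed. Tissues were excised and weighed, and blood was spun for plasma and cell fraction. γ counting with decay correction. Results as SUV (tissue MBq/g × body weight/injected dose).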

[11] = Biodistribution in 15 mg/kg unlabeled 6,7-dimethoxy-2-(3-(5-methoxy-3,4-dihydronaphthalen-1(2H)-ylidene)propyl)-1,2,3,4-tetrahydroisoquinoline pretreated Wistar rat cingulate cortex at 13+/-2 MBq, iv after 80 mins; format: ADME, organism-based; parameters: dose 15 mg/kg, route intravenous; summary of the method: as §2
[12] = Biodistribution in 15 mg/kg unlabeled 6,7-dimethoxy-2-(3-(5-methoxy-3,4-dihydronaphthalen-1(2H)-ylidene)propyl)-1,2,3,4-tetrahydroisoquinoline pretreated Wistar rat entorhinal cortex at 13+/-2 MBq, iv after 80 mins; format: ADME, organism-based; parameters: dose 15 mg/kg, route intravenous; summary of the method: as §2
[13] = Biodistribution in 15 mg/kg unlabeled 6,7-dimethoxy-2-(3-(5-methoxy-3,4-dihydronaphthalen-1(2H)-ylidene)propyl)-1,2,3,4-tetrahydroisoquinoline pretreated Wistar rat frontal cortex at 13+/-2 MBq, iv after 80 mins; format: ADME, organism-based; parameters: dose 15 mg/kg, route intravenous; summary of the method: as §2
[14] = Biodistribution in 15 mg/kg unlabeled 6,7-dimethoxy-2-(3-(5-methoxy-3,4-dihydronaphthalen-1(2H)-ylidene)propyl)-1,2,3,4-tetrahydroisoquinoline pretreated Wistar rat medulla at 13+/-2 MBq, iv after 80 mins; format: ADME, organism-based, Medulla of organ; parameters: dose 15 mg/kg, route intravenous; summary of the method: as §2
[15] = Biodistribution in 15 mg/kg unlabeled 6,7-dimethoxy-2-(3-(5-methoxy-3,4-dihydronaphthalen-1(2H)-ylidene)propyl)-1,2,3,4-tetrahydroisoquinoline pretreated Wistar rat parietal/temporal/occipital cortex at 13+/-2 MBq, iv after 80 mins; format: ADME, organism-based; parameters: dose 15 mg/kg, route intravenous; summary of the method: as §2
Pons = test: Biodistribution in 15 mg/kg unlabeled 6,7-dimethoxy-2-(3-(5-methoxy-3,4-dihydronaphthalen-1(2H)-ylidene)propyl)-1,2,3,4-tetrahydroisoquinoline pretreated Wistar rat pons at 13+/-2 MBq, iv after 80 mins; format: ADME, organism-based; parameters: dose 15 mg/kg, route intravenous; summary of the method: as §2
Striatum [16] = test: Biodistribution in 15 mg/kg unlabeled 6,7-dimethoxy-2-(3-(5-methoxy-3,4-dihydronaphthalen-1(2H)-ylidene)propyl)-1,2,3,4-tetrahydroisoquinoline pretreated Wistar rat striatum at 13+/-2 MBq, iv after 80 mins; format: ADME, organism-based; parameters: dose 15 mg/kg, route intravenous; summary of the method: as §2
Bone = test: Biodistribution in 15 mg/kg unlabeled 6,7-dimethoxy-2-(3-(5-methoxy-3,4-dihydronaphthalen-1(2H)-ylidene)propyl)-1,2,3,4-tetrahydroisoquinoline pretreated Wistar rat bone at 13+/-2 MBq, iv after 80 mins; format: ADME, organism-based, Bone element; parameters: dose 15 mg/kg, route intravenous; summary of the method: as §2
[17] = Biodistribution in 15 mg/kg unlabeled 6,7-dimethoxy-2-(3-(5-methoxy-3,4-dihydronaphthalen-1(2H)-ylidene)propyl)-1,2,3,4-tetrahydroisoquinoline pretreated Wistar rat fat at 13+/-2 MBq, iv after 80 mins; format: ADME, organism-based, Adipose tissue; parameters: dose 15 mg/kg, route intravenous; summary of the method: as §2
Heart [18] = test: Biodistribution in 15 mg/kg unlabeled 6,7-dimethoxy-2-(3-(5-methoxy-3,4-dihydronaphthalen-1(2H)-ylidene)propyl)-1,2,3,4-tetrahydroisoquinoline pretreated Wistar rat heart at 13+/-2 MBq, iv after 80 mins; format: ADME, organism-based; parameters: dose 15 mg/kg, route intravenous; summary of the method: as §2
Liver [19] = test: Biodistribution in 15 mg/kg unlabeled 6,7-dimethoxy-2-(3-(5-methoxy-3,4-dihydronaphthalen-1(2H)-ylidene)propyl)-1,2,3,4-tetrahydroisoquinoline pretreated Wistar rat liver at 13+/-2 MBq, iv after 80 mins; format: ADME, organism-based; parameters: dose 15 mg/kg, route intravenous; summary of the method: as §2
Lung [20] = test: Biodistribution in 15 mg/kg unlabeled 6,7-dimethoxy-2-(3-(5-methoxy-3,4-dihydronaphthalen-1(2H)-ylidene)propyl)-1,2,3,4-tetrahydroisoquinoline pretreated Wistar rat lung at 13+/-2 MBq, iv after 80 mins; format: ADME, organism-based; parameters: dose 15 mg/kg, route intravenous; summary of the method: as §2
Muscle tissue [21] = test: Biodistribution in 15 mg/kg unlabeled 6,7-dimethoxy-2-(3-(5-methoxy-3,4-dihydronaphthalen-1(2H)-ylidene)propyl)-1,2,3,4-tetrahydroisoquinoline pretreated Wistar rat muscle at 13+/-2 MBq, iv after 80 mins; format: ADME, organism-based; parameters: dose 15 mg/kg, route intravenous; summary of the method: as §2
Pancreas [22] = test: Biodistribution in 15 mg/kg unlabeled 6,7-dimethoxy-2-(3-(5-methoxy-3,4-dihydronaphthalen-1(2H)-ylidene)propyl)-1,2,3,4-tetrahydroisoquinoline pretreated Wistar rat pancreas at 13+/-2 MBq, iv after 80 mins; format: ADME, organism-based; parameters: dose 15 mg/kg, route intravenous; summary of the method: as §2
Plasma [23] = test: Biodistribution in 15 mg/kg unlabeled 6,7-dimethoxy-2-(3-(5-methoxy-3,4-dihydronaphthalen-1(2H)-ylidene)propyl)-1,2,3,4-tetrahydroisoquinoline pretreated Wistar rat plasma at 13+/-2 MBq, iv after 80 mins; format: ADME, organism-based; parameters: dose 15 mg/kg, route intravenous; summary of the method: as §2
[24] = Biodistribution in Wistar rat amygdala at 11+/-2 MBq, iv after 80 mins; format: ADME, organism-based
[25] = Biodistribution in Wistar rat bulbus olfactorius at 11+/-2 MBq, iv after 80 mins; format: ADME, organism-based, Olfactory bulb

COc1cc2c(cc1OC)CN(CC/C=C1\CCCc3c(O[11CH3])cccc31)CC2
SUV [1]: 0.65 | SUV (Hippocampus): 0.45 | SUV [2]: 0.65 | SUV (Striatum [3]): 0.46 | SUV (Colon): 1.85 | SUV (Duodenum): 3.06 | SUV (Heart [4]): 0.48 | SUV (Kidney): 1.53 | SUV (Liver [5]): 1.75 | SUV (Lung [6]): 1.34 | SUV (Muscle tissue [7]): 0.52 | SUV (Pancreas [8]): 4.02 | SUV (Plasma [9]): 0.49 | SUV [10]: 0.4 | SUV [11]: 0.31 | SUV [12]: 0.49 | SUV [13]: 0.37 | SUV [14]: 0.46 | SUV [15]: 0.43 | SUV (Pons): 0.5 | SUV (Striatum [16]): 0.4 | SUV (Bone): 0.81 | SUV [17]: 0.36 | SUV (Heart [18]): 0.68 | SUV (Liver [19]): 2.34 | SUV (Lung [20]): 2.13 | SUV (Muscle tissue [21]): 0.45 | SUV (Pancreas [22]): 2.73 | SUV (Plasma [23]): 0.56 | SUV [24]: 0.65 | SUV [25]: 0.64
